Assay results collected from several papers.
Protocols differ between the studies behind these lines.
PIK3CA H1047L: Phosphatidylinositol 4,5-bisphosphate 3-kinase catalytic subunit alpha isoform (PIK3CA, Homo sapiens, UniProt P42336, H1047L)
PIK3CA E542K: Phosphatidylinositol 4,5-bisphosphate 3-kinase catalytic subunit alpha isoform (PIK3CA, Homo sapiens, UniProt P42336, E542K)
PIK3CA H1047Y: Phosphatidylinositol 4,5-bisphosphate 3-kinase catalytic subunit alpha isoform (PIK3CA, Homo sapiens, UniProt P42336, H1047Y)
PIK3CA: Phosphatidylinositol 4,5-bisphosphate 3-kinase catalytic subunit alpha isoform (PIK3CA, Homo sapiens, UniProt P42336)
PIK3CA Q546K: Phosphatidylinositol 4,5-bisphosphate 3-kinase catalytic subunit alpha isoform (PIK3CA, Homo sapiens, UniProt P42336, Q546K)
PIK3CA C420R: Phosphatidylinositol 4,5-bisphosphate 3-kinase catalytic subunit alpha isoform (PIK3CA, Homo sapiens, UniProt P42336, C420R)

| SMILES | target | read-out | action | method | tested at | quantity | result |
| --- | --- | --- | --- | --- | --- | --- | --- |
| O=S(=O)(NC1CCC(c2cc(F)ccc2F)(S(=O)(=O)c2ccc(Cl)cc2)CC1)C(F)(F)F (stereo not shown) | PIK3CA H1047L | cell-free assay | – | competition with immobilised ligand | 1 µM | remaining binding | 41% |
| CC(=O)Oc1ccc(-c2coc3c4c(c(CC=C(C)C)c(OC(C)=O)c3c2=O)OC(C)(C)C=C4)cc1OC(C)=O | PIK3CA E542K | enzyme activity | inhibitor | ADP detection | 10 µM | remaining activity | 46.1% |
| CN(C)C(=O)Cn1cc(-c2nc([C@@](C)(c3ccc(-c4cnc(N)nc4)cc3)C3CC3)no2)cn1 | PIK3CA H1047Y | cell-free assay | – | competition with immobilised ligand | 1 µM | remaining binding | 87% |
| Cc1ccc(C(=O)Nc2ccc(CN3CCN(C)CC3)c(C(F)(F)F)c2)cc1C#Cc1cnc2cccnn12 | PIK3CA E542K | enzyme activity | inhibitor | – | 23.5 nM | remaining activity | 96% |
| C=CC(=O)NCCCCC(=O)N1CCN(c2nc(-c3cnc(N)nc3C(F)F)nc(N3CCOCC3)n2)CC1 | PIK3CA | cell-free assay | – | TR-FRET | – | kinact/KI | 16400 M⁻¹ s⁻¹ |
| Nc1ncnc2occ(-c3ccc(NC(=O)Nc4cc(C(F)(F)F)ccc4F)cc3)c12 | Phosphatidylinositol 4,5-bisphosphate 3-kinase catalytic subunit alpha isoform (PIK3CA, Homo sapiens, UniProt P42336, M1043I) | cell-free assay | inhibitor | – | 20 µM | remaining signal | 100% |
| Cc1cnn2ncc(-c3ccnc(N(C)C)n3)c2c1 | PIK3CA Q546K | binding | – | – | 1 µM | remaining binding | 5.1% |
| CC(C)=CC(=O)CCCC(=O)N1CCN(c2nc(-c3cnc(N)nc3C(F)F)nc(N3CCOCC3)n2)CC1 | PIK3CA | ligand displacement | – | TR-FRET | – | kinact/KI | 3210 M⁻¹ s⁻¹ |
| Cc1nc(N2CC[C@@H](O)C2)ncc1-c1cc(C(F)(F)F)cc2[nH]ncc12 | PIK3CA C420R | cell-free assay | – | competition with immobilised ligand | 1 µM | remaining binding | 82% |
| C[C@@H]1CCN(c2nccc(-c3cnn4ncccc34)n2)C1 | PIK3CA C420R | binding | – | – | 1 µM | remaining binding | 100% |
| O=C(CSc1nc2nccnc2c(=O)n1CCc1ccccc1)Nc1ccccc1 | PIK3CA | enzyme activity | inhibitor | – | 10 µM | inhibition | < 20% |
| CC1=C(C#N)[C@@H](c2ccc3[nH]nc(C)c3c2)C(C#N)=C(c2ccc(Cl)cc2)N1 | PIK3CA H1047L | cell-free assay | – | competition with immobilised ligand | 1 µM | remaining binding | 100% |
| C=CC(=O)N(C)CCCCC(=O)N1CCN(c2nc(-c3cnc(N)nc3C(F)F)nc(N3CCOCC3)n2)CC1 | PIK3CA | cell-free assay | – | TR-FRET | – | kinact/KI | 20300 M⁻¹ s⁻¹ |
| CN(c1nccc(-c2cnn3ncccc23)n1)C1CC1 | PIK3CA | binding | – | – | 1 µM | remaining binding | 100% |
| c1ccc(CNc2nc(N3CCOc4ccccc43)nc3c2CCCC3)cc1 | PIK3CA | target engagement in cells | inhibitor | chemoproteomics | 20 mM | inhibition | 28.5% |
| O=C(NCc1ncc(C(F)(F)F)cc1Cl)c1ccc2c(c1)C1(CCS(=O)(=O)CC1)[C@@H](C1CC1)N2S(=O)(=O)c1ccc(F)cc1 | PIK3CA H1047Y | cell-free assay | – | competition with immobilised ligand | 1 µM | remaining binding | 85% |
| CS(=O)(=O)Nc1cc(-c2ccc3ncnc(Nc4ccc(F)c(Cl)c4)c3c2)cnc1Cl | PIK3CA | enzyme activity | inhibitor | FRET | 10 µM | inhibition | 90 to 100% |
| O=C(O)[C@@H]1[C@@H](Cn2nnc3ccccc3c2=O)CC[C@H]1C(=O)c1ccc(OCCC2CCOCC2)cc1 | PIK3CA Q546K | cell-free assay | – | competition with immobilised ligand | 1 µM | remaining binding | 86% |
| Cc1ccc(C(=O)NCc2ccsc2)cc1C#Cc1cn(C(C)C)c2ncnc(N)c12 | Phosphatidylinositol 4,5-bisphosphate 3-kinase catalytic subunit alpha isoform, with p85 (PIK3CA, Homo sapiens, UniProt P42336) | enzyme activity | inhibitor | – | 1 µM | activity vs control | 97% |
| N[C@@H]1CCN(c2nccc(-c3cnn4ncccc34)n2)C1 | PIK3CA C420R | binding | – | – | 1 µM | remaining binding | 100% |
| O=C(O)c1cc(-c2ccc(C3CCNCC3)cc2)c2ccc(-c3ccc(C(F)(F)F)cc3)cc2c1 | PIK3CA E542K | cell-free assay | – | competition with immobilised ligand | 1 µM | remaining binding | 100% |
| CC1CCCN1c1nccc(-c2cnn3ncccc23)n1 (stereo not shown) | PIK3CA H1047L | binding | – | – | 1 µM | remaining binding | 100% |
| CCc1ccccc1C(=O)Nc1n[nH]c2c(C)c(F)c(C3C(C#N)=C(C)N(C)C(C)=C3C#N)cc12 | PIK3CA H1047L | cell-free assay | – | competition with immobilised ligand | 1 µM | remaining binding | 100% |
| CN(CCCC(F)(F)F)c1nccc(-c2cnn3ncccc23)n1 | PIK3CA E542K | binding | – | – | 1 µM | remaining binding | 68% |
| C=CC(=O)N1CCC(C(=O)N(C)CCCC(=O)N2CCN(c3nc(-c4cnc(N)nc4C(F)F)nc(N4CCOCC4)n3)CC2)CC1 | PIK3CA | cell-free assay | – | TR-FRET | – | kinact | 0.000406 s⁻¹ |
